Self-cleavage data for 167 variants are collected here from the RNAGym collection of RNA variant scans (doi:10.1002/anie.201605470).

B1: Osa-1-4 twister ribozyme (parent)
chain: CCGCCUAACACUGCCAAUGCCGGUCCCAAGCCCGGAUAAAAGUGGAGGGGGCGG

The data set covers variants of B1. In words: self-cleavage, relative activity (ratio to wild type); higher = more cleavage; co-transcriptional. In outline: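 Relative activity is the fraction cleaved divided by that of the wild-type ribozyme. The library came from a DNA template for a 54-nucleotide Oryza sativa twister ribozyme, doped at the 48 positions downstream of the cleavage site with 97 % wild-type base and 1 % of each other base. After 2 h of in vitro transcription at 37 °C with co-transcriptional self-cleavage, the RNA was reverse-transcribed with a template-switching oligonucleotide, amplified by PCR and deep-sequenced, and reads with or without upstream sequence gave the cleavage status.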
Consider C25G C27G, for which the self-cleavage worked out at 0.07.

As for C25G C27A, the self-cleavage was determined as 0.02.

With U24A U37C, the self-cleavage was 0.28.

On to U24A U37G, for which the self-cleavage came to 0.49.

Turning to U24A U37A, the self-cleavage is 0.34.

Regarding G23A G53A, the self-cleavage came to 0.15.

Take G23A G53C: the self-cleavage stood at 0.06.

For G23A G53U, the self-cleavage stood at 0.11.

As to C25G G47C, the self-cleavage stood at 0.02.

On to C25G G47U, for which the self-cleavage was determined as 0.03.

On to C25G G47A, for which the self-cleavage amounted to 0.05.

As to G23U G54A, the self-cleavage is 0.09.

In the case of G23U G54C, the self-cleavage was 0.08.

For G23U G54U, the self-cleavage was determined as 0.2.

G23A G51C: the self-cleavage came out at 0.07.

On to G23A G51A, for which the self-cleavage was determined as 0.09.

As for G23A G51U, the self-cleavage is 0.08.

As to G23A G30U, the self-cleavage amounted to 0.04.

As for G23A G30C, the self-cleavage amounted to 0.04.

Take C25A G48A: the self-cleavage is 0.03.

Take C25A G48U: the self-cleavage worked out at 0.03.

As to C25A G48C, the self-cleavage is 0.03.

C25A U24G: the self-cleavage is 0.04.

Regarding C25A U24C, the self-cleavage was determined as 0.04.

In the case of C25A U24A, the self-cleavage is 0.04.

As to C25G C52A, the self-cleavage was found to be 0.08.

On to C25G C52G, for which the self-cleavage came to 0.12.

Regarding C25G C52U, the self-cleavage is 0.11.

C25G C33G: the self-cleavage was 0.04.

As for C25G C33U, the self-cleavage is 0.06.

Take C25G C33A: the self-cleavage is 0.03.

In the case of G23A G44C, the self-cleavage came to 0.27.

As to G23A G44U, the self-cleavage worked out at 0.18.

With G23A G44A, the self-cleavage amounted to 0.15.

For C25A G50A, the self-cleavage worked out at 0.59.

Turning to C25A G50C, the self-cleavage is 0.27.

Consider C25A G50U, for which the self-cleavage was 0.42.

Regarding C25A G35U, the self-cleavage stood at 0.09.

For the variant C25A G35A, the self-cleavage is 0.18.

For the variant C25A G35C, the self-cleavage amounted to 0.05.

With C25A, the self-cleavage came to 0.2.

C25G: the self-cleavage came to 0.12.

Consider G23A U12C, for which the self-cleavage was 0.08.

In the case of G23A U12A, the self-cleavage came to 0.1.

Consider G23A U12G, for which the self-cleavage turned out to be 0.07.

In the case of G23A G48A, the self-cleavage amounted to 0.05.

Regarding G23A G48C, the self-cleavage amounted to 0.06.

As for G23A G48U, the self-cleavage was found to be 0.05.

As to G23U, the self-cleavage turned out to be 0.18.

For the variant G23C, the self-cleavage was 0.05.

As for G23U U37C, the self-cleavage worked out at 0.16.

Consider G23U U37A, for which the self-cleavage came to 0.14.

In the case of G23U U37G, the self-cleavage amounted to 0.19.

Consider C25A C31U, for which the self-cleavage came to 0.03.

Consider C25A C31G, for which the self-cleavage was 0.03.

Turning to C25A C31A, the self-cleavage came out at 0.04.

Consider G23C G45A, for which the self-cleavage was 0.04.

Take G23C G45U: the self-cleavage was found to be 0.03.

For the variant G23C G45C, the self-cleavage worked out at 0.03.

For the variant G23A G45U, the self-cleavage stood at 0.06.

As for G23A G45C, the self-cleavage turned out to be 0.05.

In the case of G23A G45A, the self-cleavage is 0.05.

On to C25A G47A, for which the self-cleavage is 0.04.

Consider C25A G47C, for which the self-cleavage was determined as 0.03.

In the case of C25A G47U, the self-cleavage amounted to 0.04.

For U24G U37A, the self-cleavage worked out at 0.04.

Consider U24G U37C, for which the self-cleavage turned out to be 0.02.

For U24G U37G, the self-cleavage came to 0.04.

On to C25A G30A, for which the self-cleavage is 0.02.

As for C25A G30C, the self-cleavage was determined as 0.02.

For the variant C25A G30U, the self-cleavage came to 0.02.

On to G23C G47A, for which the self-cleavage stood at 0.03.

For the variant G23C G47C, the self-cleavage is 0.03.

In the case of G23C G47U, the self-cleavage was found to be 0.03.

For C25G C32G, the self-cleavage stood at 0.09.

On to C25G C32U, for which the self-cleavage was determined as 0.04.

In the case of C25G C32A, the self-cleavage is 0.03.

On to G23C G42C, for which the self-cleavage worked out at 0.05.

Consider G23C G42U, for which the self-cleavage worked out at 0.02.

Consider G23C G42A, for which the self-cleavage was found to be 0.05.

On to G23C G35A, for which the self-cleavage amounted to 0.04.

As to G23C G35U, the self-cleavage was 0.04.

As for G23C G35C, the self-cleavage worked out at 0.06.

In the case of U24C U43A, the self-cleavage turned out to be 0.08.

On to U24C U43G, for which the self-cleavage turned out to be 0.05.

As to U24C U43C, the self-cleavage was found to be 0.06.

Take G23C G48U: the self-cleavage stood at 0.02.

As to G23C G48A, the self-cleavage came to 0.02.

With G23C G48C, the self-cleavage came out at 0.02.

For the variant C25G C31A, the self-cleavage turned out to be 0.02.

On to C25G C31U, for which the self-cleavage amounted to 0.05.

For the variant C25G C31G, the self-cleavage was 0.23.

With G23U U18G, the self-cleavage came out at 0.14.

For G23U U18C, the self-cleavage is 0.1.

For the variant G23U U18A, the self-cleavage was determined as 0.1.

On to G23C U24C, for which the self-cleavage was determined as 0.04.

For the variant G23C U24A, the self-cleavage turned out to be 0.03.

With G23C U24G, the self-cleavage was determined as 0.01.

G23A U18G: the self-cleavage turned out to be 0.38.

As to G23A U18C, the self-cleavage was 0.49.

As for G23A U18A, the self-cleavage came to 0.59.

U24G U43A: the self-cleavage stood at 0.03.

Take U24G U43G: the self-cleavage turned out to be 0.07.

Take U24G U43C: the self-cleavage is 0.03.

Turning to G23U G51A, the self-cleavage was 0.05.

For G23U G51U, the self-cleavage amounted to 0.04.

Turning to G23U G51C, the self-cleavage was found to be 0.04.

As to G23C U12C, the self-cleavage worked out at 0.04.

On to G23C U12A, for which the self-cleavage was determined as 0.04.

As to G23C U12G, the self-cleavage turned out to be 0.04.

Regarding G23C G34A, the self-cleavage was 0.06.

As to G23C G34C, the self-cleavage worked out at 0.04.

Take G23C G34U: the self-cleavage worked out at 0.04.

Consider C25A C27A, for which the self-cleavage came to 0.06.

As to C25A C27U, the self-cleavage was 0.03.

Consider C25A C27G, for which the self-cleavage stood at 0.03.

Turning to C25G G23C, the self-cleavage worked out at 0.04.

C25G G23A: the self-cleavage amounted to 0.06.

Consider C25G G23U, for which the self-cleavage stood at 0.04.

C25A G23A: the self-cleavage worked out at 0.06.

Turning to C25A G23C, the self-cleavage stood at 0.02.

Regarding C25A G23U, the self-cleavage came to 0.03.

As to G23U G53A, the self-cleavage was 0.06.

For the variant G23U G53U, the self-cleavage was determined as 0.06.

Consider G23U G53C, for which the self-cleavage amounted to 0.03.

Regarding G23A G42A, the self-cleavage was found to be 0.08.

With G23A G42C, the self-cleavage is 0.07.

G23A G42U: the self-cleavage amounted to 0.05.

As to C25A G44C, the self-cleavage amounted to 0.1.

Take C25A G44U: the self-cleavage is 0.06.

Consider C25A G44A, for which the self-cleavage was 0.05.

Consider G23C U43C, for which the self-cleavage was 0.05.

With G23C U43A, the self-cleavage turned out to be 0.05.

For G23C U43G, the self-cleavage is 0.06.

For the variant C25G G42U, the self-cleavage is 0.02.

As to C25G G42C, the self-cleavage stood at 0.06.

In the case of C25G G42A, the self-cleavage was 0.09.

As for C25A U12C, the self-cleavage came out at 0.04.

Take C25A U12G: the self-cleavage was found to be 0.06.

On to C25A U12A, for which the self-cleavage worked out at 0.06.

Take U24A U43G: the self-cleavage amounted to 0.05.

Turning to U24A U43A, the self-cleavage was determined as 0.07.

Consider U24A U43C, for which the self-cleavage was determined as 0.07.

As for C25A G54U, the self-cleavage was 0.28.

On to C25A G54C, for which the self-cleavage was 0.08.

Regarding C25A G54A, the self-cleavage was found to be 0.12.

Regarding G23C G54U, the self-cleavage came to 0.06.

Turning to G23C G54A, the self-cleavage stood at 0.06.

Take G23C G54C: the self-cleavage was determined as 0.05.

C25A G53U: the self-cleavage turned out to be 0.05.

As for C25A G53C, the self-cleavage was 0.03.

For the variant C25A G53A, the self-cleavage is 0.09.

Consider C25G G45U, for which the self-cleavage worked out at 0.02.

In the case of C25G G45C, the self-cleavage came to 0.03.

As to C25G G45A, the self-cleavage was found to be 0.03.

For the variant C25A C52A, the self-cleavage worked out at 0.14.

As to C25A C52U, the self-cleavage is 0.17.

C25A C52G: the self-cleavage came out at 0.17.

For the variant G23C G51A, the self-cleavage was found to be 0.05.

Regarding G23C G51C, the self-cleavage is 0.03.

As for G23C G51U, the self-cleavage is 0.03.

As for C25A C32U, the self-cleavage is 0.04.

C25A C32G: the self-cleavage is 0.05.

As to C25A C32A, the self-cleavage amounted to 0.08.

As to C25G G44U, the self-cleavage amounted to 0.05.

On to C25G G44A, for which the self-cleavage was determined as 0.06.

For the variant C25G G44C, the self-cleavage worked out at 0.06.
